Measurements collected from several papers.
Each line is one published result; the experiments were not run side by side.
HSP90B1: Endoplasmin (HSP90B1, Canis lupus familiaris, UniProt P41148)
MTOR: Serine/threonine-protein kinase mTOR (MTOR, Homo sapiens, UniProt P42345)
LYZ: Lysozyme C (LYZ, Gallus gallus, UniProt P00698)
SMARCA2 bromodomain: SWI/SNF-related matrix-associated actin-dependent regulator of chromatin subfamily A member 2, bromodomain (SMARCA2, Homo sapiens, UniProt P51531)

Structure (SMILES) | target | assay | setting | Kd
COC(=O)c1c(O)cc(O)c(Cl)c1CCC(=O)Nc1nccs1 | HSP90B1 | ligand displacement, FP |  | 1080 nM
Cc1nc(NC(=O)N2CCC[C@H]2C(N)=O)sc1-c1ccnc(C(C)(C)C(F)(F)F)c1 | MTOR | binding, competition with immobilised ligand |  | 645 nM
CCN(CC)CCCC(C)Nc1c2ccc(Cl)cc2nc2ccc(OC)cc12 (stereo not shown) | LYZ | binding, fluorescence |  | 4700 nM
Cc1ncsc1-c1ccc(CNC(=O)[C@@H]2C[C@H](O)CN2C(=O)[C@@H](NC(=O)C2(F)CC2)C(C)(C)C)c(OCCOc2ccc(CN3CCN(c4cc(-c5ccccc5O)nnc4N)CC3)cc2)c1 | SMARCA2 bromodomain | binding, SPR |  | 1100 nM
NCCS(=O)(=O)O | Cyclin-dependent kinase 6 (CDK6, Homo sapiens, UniProt Q00534) | binding |  | 143 nM
Cc1cc2nc3c(=O)[nH]c(=O)nc-3n(C[C@H](O)[C@H](O)[C@H](O)COP(=O)(O)OP(=O)(O)OC[C@H]3O[C@@H](n4cnc5c(N)ncnc54)[C@H](O)[C@@H]3O)c2cc1C | Heterogeneous nuclear ribonucleoprotein H (Homo sapiens, UniProt P31943) | binding | lysate | 53 nM
CCCN1CCN(c2ccc(-c3cncc(Cl)c3N3CCC4(CCNC4=O)CC3)cc2)CC1 | Protein kinase C delta type (PRKCD, Homo sapiens, UniProt Q05655) | cell-free assay | lysate | 3470 nM
CC1(C)[C@@H]2CC[C@@]1(C)C(=O)C2 | Camphor 5-monooxygenase (camC, Pseudomonas putida, UniProt P00183) | binding, ITC |  | 1200 nM
CC(=O)N[C@H]1[C@H](O[C@H]2[C@H](O)[C@@H](NC(C)=O)C(O)O[C@@H]2CO)O[C@H](CO)[C@@H](O[C@@H]2O[C@H](CO)[C@@H](O)[C@H](O)[C@H]2NC(C)=O)[C@@H]1O (stereo partly shown) | LYZ | binding | pH 7.4 | 6200 nM
Cc1ncsc1-c1ccc(CNC(=O)[C@@H]2C[C@@H](O)CN2C(=O)[C@@H](NC(=O)C2(F)CC2)C(C)(C)C)c(OCCOCCOCCN2CCN(c3cc(-c4ccccc4O)nnc3N)CC2)c1 | SMARCA2 bromodomain | binding, SPR |  | 4500 nM
O=P(O)(O)O[C@H]1[C@H](O)[C@@H](OP(=O)(O)O)[C@H](OP(=O)(O)O)[C@@H](OP(=O)(O)O)[C@H]1O | PREX1 (Homo sapiens, UniProt Q8TCU6) | binding, ITC |  | 440 nM
c1cncc(-c2cccc(Nc3nccc(NC4CCCCC4)n3)c2)c1 | Non-receptor tyrosine-protein kinase TYK2, JH2 (TYK2, Homo sapiens, UniProt P29597) | binding, competition with immobilised ligand |  | 740 nM
COC(=O)c1c(O)cc(O)c(Cl)c1CCC(=O)Nc1ccccc1 | HSP90B1 | ligand displacement, FP |  | 20500 nM
NC(=O)c1ccc(-c2nc(-c3ccc4c(c3)OCO4)c(-c3ccccn3)[nH]2)cc1 | Epidermal growth factor receptor (EGFR, Homo sapiens, UniProt P00533) | binding |  | > 10000 nM
COC(=O)c1c(O)cc(O)c(Cl)c1CCC(=O)Nc1cccc(Cl)c1 | HSP90B1 | ligand displacement, FP |  | 6420 nM
CCC(=O)N1CCC(C(=O)NCC(=O)N2CCN(c3nc(-c4cnc(N)nc4C(F)F)nc(N4CCOCC4)n3)CC2)CC1 | MTOR | binding, competition with immobilised ligand |  | 33 nM
